From ChEMBL document CHEMBL5107979, “Encoding BRAF inhibitor functions in protein degraders” (RSC Med Chem, 2022) come the findings set out here.

The source made the active and inactive calls. The rule behind the calls is not given here. Some results are limits rather than exact numbers.

Data set [1] in a line: Distribution coefficient, logD of compound at pH 7.4 by chromatographic method. Type of data set: physicochemical. Conditions: octanol/water. An outline of the steps: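 Chromatographic retention-time method at pH 7.4, calibrated against six reference drugs (atenolol, metoprolol, labetalol, diltiazem, triphenylene, permethrin) of known logD7.4 (R² = 0.99); mean analyte retention times converted via calibration line. At least two independent measurements per analyte.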

For data set [2], the system named is von Hippel-Lindau disease tumor suppressor/Serine/threonine-protein kinase B-raf (Homo sapiens), P15056+P40337 [V600E]. Description: Protac activity at VHL/BRAF V600E mutant degradation in human SK-MEL-28 cells harboring wild type NRAS assessed as remaining BRAF V600E level at 10 uM incubated for 24 hrs by densitometric analysis. It counts as cell-based. An outline of the steps:
(§1)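 SK-MEL-28 melanoma cells (STR-authenticated, mycoplasma-free) in DMEM + 10% FCS, 37°C, 5% CO2; 100,000 cells/well seeded, grown 48 h, then compound-treated as indicated. Lysis in D0.4 buffer (HEPES pH 7.5, 0.4 M KCl, Triton X-100, EDTA) with protease/phosphatase inhibitors. Lysates run on 4-12% Bis-Tris gels and blotted to PVDF. LI-COR imaging; BRAF densitometry normalised to loading control, expressed relative to DMSO.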

Data set [3] shares this test system. Description: Protac activity at VHL/BRAF V600E mutant degradation in human SK-MEL-28 cells harboring wild type NRAS assessed as remaining BRAF V600E level at 1 uM incubated for 4 hrs by densitometric analysis. Type of data set: cell-based. An outline of the steps: as §1
Data set [4] relates to SK-MEL-28. Kind of data set: Anticancer activity against human SK-MEL-28 cells assessed as reduction in cell viability incubated for 120 hrs by CellTiter-Glo luminescent assay. Type of data set: functional, cell-based. In a few lines:
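SK-MEL-28 in DMEM with 10% FCS, 37°C, 5% CO2; seeded 400 cells/well in 384-well plates. T0 CellTiter-Glo reading taken at 24 h on a parallel plate; compounds dispensed acoustically, 5 days incubation, then CellTiter-Glo luminescence. Normalised to DMSO; GI50 by four-parameter log(inhibitor) vs response fit; mean±s.d., n=3.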

Data set [5] can be described thus: Plasma protein binding in human at 0.5 mg/ml by HPLC analysis. Conditions: read-out: PPB (converted). Type of data set: ADME, cell-free. In a few lines:
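HSA column (50 × 3 mm, 5 μm), 30 °C; samples 0.5 mg/mL in MeCN/DMSO 9:1, 2 μL injected. 50 mM ammonium acetate pH 7.4 to 30% iPrOH gradient over 5.4 min, held to 18 min; 1.0 mL/min, UV 254 nm. Log retention times calibrated to ten reference drugs' logK (R² = 0.94), converted to %PPB.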

The test system of data set [6] is SK-MEL-28. Description: Inhibition of ERK signalling pathway in human SK-MEL-28 cells harboring BRAF V600E mutant/wild type NRAS assessed as reduction in phosphorylated ERK level at 0.1 to 10 uM incubated for 4 hrs by densitometric analysis. Conditions: dose 0.1-10 µM. It counts as cell-based. An outline of the steps: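 SK-MEL-28 melanoma in DMEM/10% FCS, plated 100,000 cells/well, grown 48 h, treated 4 h at indicated doses. Lysates (HEPES pH 7.5, 0.4 M KCl, 0.4% Triton X-100, protease/phosphatase inhibitors) immunoblotted on PVDF, imaged by LI-COR; densitometry normalised to loading control, relative to DMSO; mean of five independent repeats for dose-response.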

Data set [7] addresses Serine/threonine-protein kinase B-raf (Homo sapiens, UniProt P15056, V600E). Kind of data set: Inhibition of BRAF V600E mutant (unknown origin) using MEK1 (K97R) as substrate in presence of [gamma-33P]ATP by radiometric assay.
Data set [8] has as its system SK-N-AS. Kind of data set: Effect on ERK signalling pathway in human SK-N-AS harboring wild type BRAF/NRAS […] mutant assessed as BRAF level at 0.1 to 10 uM incubated upto 24 hrs by western blot analysis. It counts as functional, cell-based. The settings on record: dose 0.1-10 µM. In a few lines: (§2)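 SK-N-AS neuroblastoma (NRAS mutant), DMEM/10% FCS, plated 100,000 cells/well, grown 48 h, then treated 4 h at indicated doses or 24 h at 10 μM. Lysed in HEPES pH 7.5/KCl/Triton buffer with protease and phosphatase inhibitors; SDS-PAGE, PVDF transfer, LI-COR imaging; densitometry normalised to loading control, relative to DMSO.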

Data set [9] concerns SK-N-AS. Kind of data set: Effect on ERK signalling pathway in human SK-N-AS harboring wild type BRAF/NRAS […] mutant assessed as phosphorylated ERK level at 0.1 to 10 uM incubated upto 24 hrs by western blot analysis. It counts as functional, cell-based. The settings on record: dose 0.1-10 µM. In a few lines:
as §2

Data set [10] concerns von Hippel-Lindau disease tumor suppressor/Serine/threonine-protein kinase B-raf (Homo sapiens), P15056+P40337 [V600E]. Kind of data set: Protac activity at VHL/BRAF V600E mutant degradation in human SK-MEL-28 cells harboring wild type NRAS assessed as remaining BRAF V600E level at 0.1 to 10 uM incubated for 4 hrs by densitometric analysis. It counts as cell-based. Conditions: dose 0.1-10 µM. An outline of the steps: as §1

Sequence of Serine/threonine-protein kinase B-raf (P15056 2-766 V600E limits assumed): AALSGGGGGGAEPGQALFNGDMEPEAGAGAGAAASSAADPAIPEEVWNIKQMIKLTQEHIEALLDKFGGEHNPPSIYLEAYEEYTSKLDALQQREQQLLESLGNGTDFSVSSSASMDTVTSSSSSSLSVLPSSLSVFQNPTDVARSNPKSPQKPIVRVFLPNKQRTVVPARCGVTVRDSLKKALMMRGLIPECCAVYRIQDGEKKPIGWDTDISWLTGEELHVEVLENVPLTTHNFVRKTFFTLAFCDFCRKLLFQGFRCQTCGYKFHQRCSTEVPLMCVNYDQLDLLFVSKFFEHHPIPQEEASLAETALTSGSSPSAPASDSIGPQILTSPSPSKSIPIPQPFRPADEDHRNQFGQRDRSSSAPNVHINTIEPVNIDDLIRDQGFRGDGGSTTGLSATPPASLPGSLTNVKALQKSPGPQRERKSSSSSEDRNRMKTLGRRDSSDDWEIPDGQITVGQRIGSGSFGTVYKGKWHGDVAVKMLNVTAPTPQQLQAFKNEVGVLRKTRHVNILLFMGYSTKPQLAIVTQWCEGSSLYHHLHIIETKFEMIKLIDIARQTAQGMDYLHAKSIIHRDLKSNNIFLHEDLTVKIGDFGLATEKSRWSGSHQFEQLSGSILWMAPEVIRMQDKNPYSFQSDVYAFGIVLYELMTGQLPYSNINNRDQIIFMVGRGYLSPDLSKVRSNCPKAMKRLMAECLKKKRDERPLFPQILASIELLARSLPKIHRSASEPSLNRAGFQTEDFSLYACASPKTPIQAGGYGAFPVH

`O=C1Nc2ccc(I)cc2C1=Cc1cc(Br)c(O)c(Br)c1` [GW305074X] gave a chromatographic logD in data set [1] of 2.3.
On to `CCN(C)S(=O)(=O)Nc1ccc(F)c(C(=O)c2c[nH]c3ncc(-c4ccc(N5CCN(CC(=O)N[C@H](C(=O)N6C[C@H](O)C[C@H]6C(=O)NCc6ccc(-c7scnc7C)cc6)C(C)(C)C)CC5)cc4)cc23)c1F`, for which the outcome (in [2]; in the data set with SK-MEL-28 [4]) was Active. For the same molecule, in data set [3], the Remaining BRAF V600E level turned out to be 52%. In data set [1], this molecule displayed a chromatographic logD of 3.2. The fraction unbound at 0.5 mg/ml in data set [5] was 0.04.
For the molecule `CCCS(=O)(=O)Nc1ccc(F)c(C(=O)c2c[nH]c3ncc(-c4ccc(C(=O)NCCOCCOCCOCCOc5cc(-c6scnc6C)ccc5CNC(=O)[C@@H]5C[C@@H](O)CN5C(=O)[C@H](C(C)C)N5Cc6ccccc6C5=O)cc4)cc23)c1F`, the inhibition entry with SK-MEL-28 [6] was “Active”. The Remaining BRAF V600E level in data set [3] worked out at 73%. Besides, the chromatographic logD in data set [1] came out at 2.5. Besides, the half-inhibitory concentration (IC50) in [7] was 3.4 nM. Also, in data set [5], the fraction unbound at 0.5 mg/ml was 0.04.
The matching figures for `CCCS(=O)(=O)Nc1ccc(F)c(C(=O)c2c[nH]c3ncc(-c4ccc(C(=O)NCCOCCOCC(=O)N[C@H](C(=O)N5C[C@H](O)C[C@H]5C(=O)NCc5ccc(-c6scnc6C)cc5)C(C)(C)C)cc4)cc23)c1F`: “Active”, more than 95%, 2.3, 8.5 nM and 0.05.
Take `CCN(C)S(=O)(=O)Nc1ccc(F)c(C(=O)c2c[nH]c3ncc(-c4cnc(N5CCN(CC(=O)N[C@H](C(=O)N6C[C@H](O)C[C@H]6C(=O)N[C@@H](C)c6ccc(-c7scnc7C)cc6)C(C)(C)C)CC5)nc4)cc23)c1F`: the Remaining BRAF V600E level in data set [3] was more than 95%. The same molecule gave a chromatographic logD in data set [1] of 3.2. Also, the fraction unbound at 0.5 mg/ml in [5] is 0.04.
Regarding `CCCS(=O)(=O)Nc1ccc(F)c(C(=O)c2c[nH]c3ncc(-c4ccc(CNC(=O)CCCCOCCCCOCCCCOc5cc(-c6scnc6C)ccc5CNC(=O)[C@@H]5C[C@@H](O)CN5C(=O)[C@H](C(C)C)N5Cc6ccccc6C5=O)cc4)cc23)c1F`, in the data set with SK-MEL-28 [6], the inhibition entry was “Active”. In [3], the Remaining BRAF V600E level was found to be 77%. In addition, the chromatographic logD in data set [1] came to 3.6. In addition, the IC50 in data set [7] worked out at 10 nM. Further, the fraction unbound at 0.5 mg/ml in [5] is 0.04.
Turning to `CCCS(=O)(=O)Nc1ccc(F)c(C(=O)c2c[nH]c3ncc(-c4ccc(N5CCN(CC(=O)N[C@H](C(=O)N6C[C@H](O)C[C@H]6C(=O)NCc6ccc(-c7scnc7C)cc6)C(C)(C)C)CC5)cc4)cc23)c1F`, the result (in the data set with SK-N-AS [8]; in the data set on SK-N-AS [9]; in data set [10]) was Active. Further, the Remaining BRAF V600E level in data set [3] stood at 46%. In data set [1], this molecule showed a chromatographic logD of 2.9. Besides, the fraction unbound at 0.5 mg/ml in data set [5] was 0.04.
As to `CCCS(=O)(=O)Nc1ccc(F)c(C(=O)c2c[nH]c3ncc(-c4ccc(CNC(=O)CCCCOCCOCCOCCOc5cc(-c6scnc6C)ccc5CNC(=O)[C@@H]5C[C@@H](O)CN5C(=O)[C@H](C(C)C)N5Cc6ccccc6C5=O)cc4)cc23)c1F`, the inhibition entry with SK-MEL-28 [6] is “Active”. The Remaining BRAF V600E level in data set [3] turned out to be 77%. The chromatographic logD in data set [1] was found to be 2.7. Besides, the IC50 in data set [7] came to 3.8 nM. Besides, the fraction unbound at 0.5 mg/ml in data set [5] was 0.04.
With `CCCS(=O)(=O)Nc1ccc(F)c(C(=O)c2c[nH]c3ncc(-c4ccc(C(=O)NCCCCCCOCCCCCOCCCCC(=O)N[C@H](C(=O)N5C[C@H](O)C[C@H]5C(=O)NCc5ccc(-c6scnc6C)cc5)C(C)(C)C)cc4)cc23)c1F`, the inhibition result in the data set with SK-MEL-28 [6] was “Active”. The Remaining BRAF V600E level in data set [3] was more than 95%. In [1], the chromatographic logD is 3.7. For the same molecule, the IC50 in [7] was 48 nM. Besides, the fraction unbound at 0.5 mg/ml in data set [5] was 0.04.
Consider `CCCS(=O)(=O)Nc1ccc(F)c(C(=O)c2c[nH]c3ncc(-c4ccc(C(=O)NCCOCCOCCOCCCCC(=O)N[C@H](C(=O)N5C[C@H](O)C[C@H]5C(=O)NCc5ccc(-c6scnc6C)cc5)C(C)(C)C)cc4)cc23)c1F`, for which the inhibition entry in the data set on SK-MEL-28 [6] is “Active”. In addition, in [3], the Remaining BRAF V600E level is more than 95%. Moreover, the chromatographic logD in data set [1] is 2.4. In data set [7], the IC50 was determined as 0.31 nM. In addition, in [5], the fraction unbound at 0.5 mg/ml was 0.05.
